What is called Ki is a measure of affinity in units of concentration, obtained from inhibition or displacement. As usually defined, the Kd is a measure of binding affinity in units of concentration. What is called inhibition in vivo is the change of the read-out against control, counted positive when it falls.

Consider 1 compound from ChEMBL document CHEMBL4145692, “Discovery of a Locally and Orally Active CXCL12 Neutraligand (LIT-927) with Anti-inflammatory Effect in a Murine Model of Allergic Airway Hypereosinophilia” (J Med Chem, 2018).

Data set [1] has as its system Mus musculus. Kind of data set: Toxicity in Balb/c mouse model of hypereosinophilia assessed as induction of liver lesions at 350 umol/kg, ip dosed daily 2 hrs before allergen challenge for […] and measured 24 hrs after last dose by Gomori's trichrome staining based histological analysis. The data set is classed as organism-based. The settings on record: in vivo.

Data set [2] has as its target T1, Stromal cell-derived factor 1 (Homo sapiens, UniProt P48061). The experiment in a line: Binding affinity to Texas Red-labelled CXCL12 (unknown origin) assessed as inhibition of CXCL12-Texas Red binding to EGFP-labeled human CXCR4 expressed in HEK293 cell membranes pre-incubated for 1 hr by FRET-based binding assay. In short, it runs like this: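 HEK-293 cells stably expressing human EGFP-CXCR4, 10⁶ cells/ml in HEPES buffer pH 7.4 with 0.1% BSA, 21 °C. CXCL12-Texas Red (100 nM) was preincubated 1 h at room temperature with compound or DMSO, then added at t=150 s. FRET read as loss of EGFP emission at 510 nm (excitation 470 nm) up to equilibrium. Ki from dose-response curves.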

Data set [3] concerns Mus musculus. The experiment in a line: Toxicity in Balb/c mouse model of hypereosinophilia assessed as reduction in body weight at 350 umol/kg, ip dosed daily 2 hrs before allergen challenge for 10 days and measured 24 hrs after last dose. The settings on record: in vivo. Type of data set: organism-based. In short, it runs like this: (§1)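 Mice given 10 daily administrations at 350 μmol/kg. Monitored for weight loss and for signs of toxicity, including prostration and bristly hair.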

Data set [4] can be described thus: Stability in presence of GSH assessed as Michael acceptor reactivity by measuring GSH adduct formation after 2 hrs at 37 degC by LC-MS/MS method. Type of data set: physicochemical. In a few lines:
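Compound 200 μM with 500 μM reduced GSH in methanol/50 mM carbonate buffer pH 8. Aliquots taken at 1 min and 2 h, diluted 1/40, and analysed by LC-MS/MS for GSH-conjugate formation.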

In data set [5] the test system is Mus musculus. Kind of data set: Toxicity in Balb/c mouse model of hypereosinophilia assessed as reduction in body weight at 350 umol/kg, ip dosed daily 2 hrs before allergen challenge for 3 days and measured 24 hrs after last dose. Set-up: scale not given: the % may be the effect or the level left. Type of data set: organism-based. The settings on record: in vivo. In short, it runs like this: (§2)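 Same OVA model with i.p. dosing 2 h before each of the three challenges: neutraligands 350 μmol/kg in PBS/CMC 1%, AMD3100 12.6 μmol/kg, dexamethasone 2.5 μmol/kg. Body and spleen weight loss recorded 24 h after three daily administrations; n=6/group.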

In data set [6] the test system is Mus musculus. Kind of data set: Toxicity in Balb/c mouse model of hypereosinophilia assessed as induction of heart lesions at 350 umol/kg, ip dosed daily 2 hrs before allergen challenge for […] and measured 24 hrs after last dose by Gomori's trichrome staining based histological analysis. Type of data set: organism-based. The settings on record: in vivo.
Data set [7] has as its system Mus musculus. Kind of data set: Toxicity in Balb/c mouse model of hypereosinophilia assessed as toxic signs at 350 umol/kg, ip dosed daily 2 hrs before allergen challenge for 10 days and measured 24 hrs after last dose. The data set is classed as organism-based. The following applies: in vivo. In short, it runs like this:
as §1

The test system of data set [8] is Mus musculus. Kind of data set: Toxicity in Balb/c mouse model of hypereosinophilia assessed as reduction in spleen weight at 12.6 umol/kg, ip dosed daily 2 hrs before allergen challenge for 3 days and measured 24 hrs after last dose. Type of data set: organism-based. The settings on record: in vivo. In short, it runs like this:
as §2

Data set [9] addresses T1, Stromal cell-derived factor 1. The experiment in a line: Binding affinity to CXCL12 (unknown origin) assessed as changes in tryptophan fluorescence intensity. In a few lines: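 Intrinsic Trp fluorescence of CXCL12 (2 μM in Hepes buffer), excitation 285 nm, emission 340 nm, titrated with increasing compound. Kd obtained by fitting a 1:1 binding quadratic model with chemokine fixed at 2 μM. Mean ± SD of three independent experiments.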

Data set [10] in a line: Thermodynamic solubility in pH 7.4 PBS buffer incubated for 24 hrs at 22 degC by HPLC method. Type of data set: physicochemical. The following applies: read-out: Therm_solubility. In short, it runs like this:
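Powder dissolved to saturation in pH 7.4 PBS (100 mM sodium phosphate, 150 mM NaCl), or in PBS with 10% Cdx, and shaken 24 h. After centrifugation, supernatant quantified by HPLC against a per-compound calibration line prepared from the DMSO stock.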

Data set [11] concerns Mus musculus. The experiment in a line: Toxicity in Balb/c mouse model of hypereosinophilia assessed as induction of kidney lesions at 350 umol/kg, ip dosed daily 2 hrs before allergen challenge for […] and measured 24 hrs after last dose by Gomori's trichrome staining based histological analysis. Type of data set: organism-based. The settings on record: in vivo.
Data set [12] can be described thus: Chemical stability in pH 7.4 PBS/Cdx buffer assessed as parent compound remaining at 10 uM incubated for 24 hrs by RP-HPLC method. Type of data set: physicochemical. The settings on record: read-out: Stability. In a few lines: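 Compound diluted from DMSO stock to 10 μM final (1% DMSO) in PBS pH 7.4, or in PBS with 10% w/w (2-hydroxypropyl)-β-cyclodextrin. Sampled at t0, 2, 4, 6 and 24 h and injected directly onto RP-HPLC. Percent remaining relative to t0 from peak area.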

The test system of data set [13] is Mus musculus. Kind of data set: Toxicity in Balb/c mouse model of hypereosinophilia assessed as induction of bristly hair at 350 umol/kg, ip dosed daily 2 hrs before allergen challenge for 10 days and measured 24 hrs after last dose. The data set is classed as organism-based. The following applies: in vivo. In a few lines:
as §1

Data set [14] concerns Mus musculus. Kind of data set: Anti-inflammatory activity in Balb/c mouse model of hypereosinophilia assessed as inhibition of eosinophil infiltration at 350 umol/kg, ip dosed 2 hrs before allergen challenge. The data set is classed as functional. In short, it runs like this: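 Balb/c mice sensitized with OVA/alum i.p. and challenged intranasally with OVA on 3 consecutive days. Compounds given i.p. 2 h before each challenge: neutraligands 350 μmol/kg in PBS/CMC 1%, AMD3100 12.6 μmol/kg, dexamethasone 2.5 μmol/kg. BAL 24 h after the last challenge; absolute eosinophil counts; mean ± SEM, n=6/group.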

Each structure is given as a SMILES string. In brackets after ≈: the same amount, converted by molar mass.

T1 sequence (P48061 whole entry): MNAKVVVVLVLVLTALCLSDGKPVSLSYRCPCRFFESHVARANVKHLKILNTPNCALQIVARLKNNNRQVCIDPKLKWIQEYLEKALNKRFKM

Consider `COc1cc(-c2cc(-c3ccc(Cl)cc3)nc(=O)[nH]2)ccc1O`, for which the Activity result in data set [1] was “Non-Toxic”; in data set [3], “Non-Toxic”; in data set [5], 0%; in data set [6] it was “Non-Toxic”; in [7] it was “Non-Toxic”; in [8], “Non-Toxic”. Also, the Activity entry in data set [11] and in [13] was “Non-Toxic” in each case. Further, the Ki in data set [2] is 267 nM. In addition, the Stability entry in [4] was “Stable”. For the same compound, the Kd in data set [9] turned out to be 780 nM. In data set [10], the solubility thermodynamic at 24 h was 36.4 µM (≈ 12 µg/mL). For the same compound, the remaining at 24 h, 10 µM in [12] is 100%. The inhibition in vivo at 350 µmol/kg in [14] is 55%.
